Calls of active or inactive are those of the source. The calls are words filed in the database; no cut-off is given here. Where a SMILES comes first, the peptide text is derived from it. [ ]: non-standard residue; d: D form. The star is where a group is joined. 1Nal = N[C@@H](Cc1cccc2ccccc12)C(=O)O; Ala(cPent) = N[C@@H](CC1CCCC1)C(=O)O; tBuAla = CC(C)(C)C[C@H](N)C(=O)O; Aic = NC1(C(=O)O)Cc2ccccc2C1; Chg = N[C@H](C(=O)O)C1CCCCC1; Cbz = O=C(OCc1ccccc1)*

For assay [1], the target named is T1, Adenomatous polyposis coli protein (Homo sapiens, UniProt P25054). Briefly: Binding affinity to APC (unknown origin) assessed as association constant at 30 degC by ITC method. The procedure, abridged:
(§1)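 ITC in 50 mM HEPES pH 7.5, 300 mM NaCl, 1 mM EDTA at 30 °C. Titrations were repeated three times. Kd, ΔG, ΔH and −TΔS are averages of the three independent experiments. L/P ratio gives sites per APC.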
On the technique in general: Isothermal titration calorimetry measures the heat released or taken up as one component is titrated into another.

Assay [2] has as its target T1, Adenomatous polyposis coli protein. As to the kind of experiment: Binding affinity to His-tagged APC (unknown origin) by surface plasmon resonance assay. The procedure, abridged:
(§2)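 His-APC amine-coupled to a CM5 chip (EDC/NHS; protein in 50 mM Hepes, 300 mM NaCl, 1 mM EDTA, pH 7.5); BSA reference cell. Peptides injected in 0.05 M Hepes pH 7.5 at 30 µL/min; dissociation 6 min; regeneration with glycine-HCl pH 2.0. Kinetic constants fitted to a 1:1 Langmuir model.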

Assay [3] shares this target. Briefly: Binding affinity to His-tagged APC (unknown origin) assessed as dissociation constant by surface plasmon resonance assay. The essentials:
as §2
(In general: In SPR one partner is held on a chip, and binding of the other changes the refractive index at the surface.)

Assay [4] has the same target. As to the kind of experiment: Binding affinity to APC (unknown origin) at 37 degC by ITC method. The procedure, abridged: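 ITC at 37 °C in 50 mM HEPES pH 7.5, 300 mM NaCl, 1 mM EDTA. Titrations were repeated three times.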
Assay [5] shares this target. Briefly: Binding affinity to His-tagged APC (unknown origin) assessed as residence time by surface plasmon resonance assay. The essentials:
as §2

Assay [6] concerns the target T2, APC/Asef (Homo sapiens) (UniProt P25054+Q9NR80). As to the kind of experiment: Inhibition of Flag-APC (303 to 876 residues) (unknown origin) /HA-Asef (170 to 632 residues) (unknown origin) interaction expressed in HEK293T cell lysates at 10 uM incubated for 2 hrs by coimmunoprecipitation assay. The procedure, abridged:
(§3)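 HEK293T cells co-transfected with Flag-APC (303–876) and HA-Asef (170–632); lysed in RIPA after 24 h and lysate cleared. Supernatant incubated with compound (2 or 10 µM) or DMSO for 2 h at 4 °C, then anti-FLAG M2 gel overnight at 4 °C. Beads washed and proteins analysed by western blot (anti-HA, anti-Flag), single experiment.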

In assay [7] the target is T1, Adenomatous polyposis coli protein. Briefly: Binding affinity to APC protein (303 to 739 residues) (unknown origin) incubated for 60 mins followed by probe addition and measured after 60 mins by competitive fluorescence polarization assay. The essentials:
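Peptide in DMSO preincubated with protein 60 min at room temperature with shaking; probe added, then 60 min more. Controls: blank, tracer only, complex only. IC50 from dose-response curves, mean of three independent experiments.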

The target is the same in assay [8]. Briefly: Reversible binding affinity to His-tagged APC (unknown origin) by surface plasmon resonance assay. The essentials:
as §2

Assay [9] shares this target. As to the kind of experiment: Binding affinity to His-tagged APC (unknown origin) assessed as association constant by surface plasmon resonance assay. The essentials: as §2
Assay [10] shares this target. Briefly: Binding affinity to APC (unknown origin) at 30 degC by ITC method. The procedure, abridged:
as §1

Assay [11] has the same target. Briefly: Binding affinity to APC (unknown origin) assessed as induction of blue shifts in fluorescence for APC-compound complexes at 35 uM incubate fro 30 mins by tryptophan fluorescence measurements assay. The essentials:
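APC protein (5 µM) alone or with peptide at 35 µM in 50 mM Hepes pH 7.5, 300 mM NaCl, 1 mM EDTA, 50 µL. Incubated 30 min at room temperature with gentle shaking. Tryptophan excited at 280 nm; emission scanned 300–500 nm. Run in triplicate.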

Assay [12] has the same target. Briefly: Binding affinity to APC (unknown origin) assessed as intramolecular hydrogen bond formation by 1H nuclear magnetic resonance based hydrogen-deuterium-exchange assay.
Assay [13] has as its target T2, APC/Asef (Homo sapiens). As to the kind of experiment: Inhibition of Flag-APC (303 to 876 residues) (unknown origin) /HA-Asef (170 to 632 residues) (unknown origin) interaction expressed in HEK293T cell lysates incubated for 2 hrs by coimmunoprecipitation assay. The essentials:
as §3

T1 sequence (P25054 whole entry): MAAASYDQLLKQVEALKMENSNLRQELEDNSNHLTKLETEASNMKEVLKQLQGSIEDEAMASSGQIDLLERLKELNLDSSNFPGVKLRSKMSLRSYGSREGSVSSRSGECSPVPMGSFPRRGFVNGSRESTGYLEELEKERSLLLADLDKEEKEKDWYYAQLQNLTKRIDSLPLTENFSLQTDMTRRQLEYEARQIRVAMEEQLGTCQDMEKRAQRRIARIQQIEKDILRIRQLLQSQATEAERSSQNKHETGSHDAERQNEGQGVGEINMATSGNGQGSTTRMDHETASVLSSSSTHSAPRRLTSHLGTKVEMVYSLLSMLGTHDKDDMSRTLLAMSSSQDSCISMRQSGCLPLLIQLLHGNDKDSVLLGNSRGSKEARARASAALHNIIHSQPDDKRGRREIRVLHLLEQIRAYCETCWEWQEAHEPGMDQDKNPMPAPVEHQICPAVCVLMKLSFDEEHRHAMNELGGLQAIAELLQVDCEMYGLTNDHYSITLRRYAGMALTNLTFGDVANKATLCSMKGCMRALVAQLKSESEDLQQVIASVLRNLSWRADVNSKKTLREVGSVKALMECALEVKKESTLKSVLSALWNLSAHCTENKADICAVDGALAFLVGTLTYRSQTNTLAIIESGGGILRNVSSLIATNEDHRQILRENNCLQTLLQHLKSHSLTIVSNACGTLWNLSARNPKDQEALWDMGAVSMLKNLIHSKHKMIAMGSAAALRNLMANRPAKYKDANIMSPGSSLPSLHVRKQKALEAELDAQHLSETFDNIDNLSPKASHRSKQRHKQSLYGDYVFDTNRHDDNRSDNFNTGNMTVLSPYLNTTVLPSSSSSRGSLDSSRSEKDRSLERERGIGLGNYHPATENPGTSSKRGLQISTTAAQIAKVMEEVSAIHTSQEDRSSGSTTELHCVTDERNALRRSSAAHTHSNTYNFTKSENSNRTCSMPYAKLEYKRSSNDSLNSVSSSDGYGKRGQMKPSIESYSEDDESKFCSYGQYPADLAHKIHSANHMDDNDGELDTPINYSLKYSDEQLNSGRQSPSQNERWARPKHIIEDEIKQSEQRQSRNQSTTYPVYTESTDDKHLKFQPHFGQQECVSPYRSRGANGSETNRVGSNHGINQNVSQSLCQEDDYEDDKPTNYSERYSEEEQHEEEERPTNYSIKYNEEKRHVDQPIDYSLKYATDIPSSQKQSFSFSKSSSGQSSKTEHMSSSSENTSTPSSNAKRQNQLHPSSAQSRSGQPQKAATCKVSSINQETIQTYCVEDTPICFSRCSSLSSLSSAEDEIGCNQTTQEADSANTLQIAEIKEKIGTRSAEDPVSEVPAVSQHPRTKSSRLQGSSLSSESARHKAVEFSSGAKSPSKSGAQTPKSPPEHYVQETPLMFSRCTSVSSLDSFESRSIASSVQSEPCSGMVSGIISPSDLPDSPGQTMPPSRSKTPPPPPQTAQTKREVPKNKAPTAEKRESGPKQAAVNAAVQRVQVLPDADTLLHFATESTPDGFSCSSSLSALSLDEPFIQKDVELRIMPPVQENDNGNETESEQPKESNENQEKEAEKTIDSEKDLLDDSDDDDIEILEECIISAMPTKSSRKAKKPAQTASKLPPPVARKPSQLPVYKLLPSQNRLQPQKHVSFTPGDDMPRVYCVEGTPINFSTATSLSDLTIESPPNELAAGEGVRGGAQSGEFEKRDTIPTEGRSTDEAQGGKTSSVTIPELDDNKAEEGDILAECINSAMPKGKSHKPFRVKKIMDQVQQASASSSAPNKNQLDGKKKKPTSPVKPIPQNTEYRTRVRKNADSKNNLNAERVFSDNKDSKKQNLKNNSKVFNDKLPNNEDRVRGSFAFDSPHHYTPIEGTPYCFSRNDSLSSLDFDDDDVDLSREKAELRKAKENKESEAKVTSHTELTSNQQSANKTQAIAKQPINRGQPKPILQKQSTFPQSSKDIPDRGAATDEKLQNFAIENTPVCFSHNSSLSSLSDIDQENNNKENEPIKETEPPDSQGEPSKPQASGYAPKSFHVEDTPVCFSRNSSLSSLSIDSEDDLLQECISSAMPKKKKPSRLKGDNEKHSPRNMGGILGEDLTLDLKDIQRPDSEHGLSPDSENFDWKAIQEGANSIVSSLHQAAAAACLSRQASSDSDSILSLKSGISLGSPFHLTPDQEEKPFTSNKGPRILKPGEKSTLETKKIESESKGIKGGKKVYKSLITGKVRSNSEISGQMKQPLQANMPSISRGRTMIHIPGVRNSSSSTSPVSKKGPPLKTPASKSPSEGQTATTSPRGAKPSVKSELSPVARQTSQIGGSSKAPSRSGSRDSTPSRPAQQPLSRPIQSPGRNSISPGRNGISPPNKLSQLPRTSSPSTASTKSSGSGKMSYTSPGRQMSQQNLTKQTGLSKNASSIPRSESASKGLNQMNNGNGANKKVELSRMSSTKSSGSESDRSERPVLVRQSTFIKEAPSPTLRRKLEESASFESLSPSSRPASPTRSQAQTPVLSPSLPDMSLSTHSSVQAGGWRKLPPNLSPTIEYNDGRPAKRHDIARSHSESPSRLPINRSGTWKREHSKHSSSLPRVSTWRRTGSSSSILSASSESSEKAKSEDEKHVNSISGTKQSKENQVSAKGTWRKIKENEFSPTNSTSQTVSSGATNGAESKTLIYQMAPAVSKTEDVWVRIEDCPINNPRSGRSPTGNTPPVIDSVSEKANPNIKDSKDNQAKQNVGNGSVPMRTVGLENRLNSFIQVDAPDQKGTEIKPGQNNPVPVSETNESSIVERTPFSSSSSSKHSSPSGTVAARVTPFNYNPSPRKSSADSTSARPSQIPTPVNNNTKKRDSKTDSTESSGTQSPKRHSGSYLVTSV

Broadly, the Kd is a measure of binding affinity in units of concentration. The term IC50 denotes the concentration that inhibits the measured activity by half. For the compound `CC(C)C[C@H](NC(=O)[C@H](C)NC(=O)[C@H](CCC(=O)O)NC(=O)CNC(=O)[C@H](C)NC(=O)OCc1ccccc1)C(=O)N[C@@H](Cc1ccc(O)cc1)C(=O)N[C@@H](CCC(=O)O)C(N)=O` (Cbz-AGEALYE-NH2), the K in assay [1] amounted to 4.71 ×10⁶ /M; in [3], 8.2 ×10⁻² /s; in [9] it was 1.92 ×10⁵ /M/s. In addition, the results for the Kd in assay [2], in assay [4] and in assay [10] were 430 nM, 1800 nM and 210 nM, respectively. Moreover, the TIME in [5] was found to be 0.00333 h. Moreover, the inhibition result on APC/Asef (Homo sapiens) [6] is “Active”. Also, the half-inhibitory concentration (IC50) in assay [7] was found to be 1090 nM. In addition, the Activity entry in [8] was “Dose-dependent effect”. Besides, the result in assay [11] was Active.
Turning to `CC(C)C[C@H](NC(=O)[C@H](CO)NC(=O)[C@H](CCC(=O)O)NC(=O)CNC(=O)[C@H](C)NC(=O)OCc1ccccc1)C(=O)N[C@@H](Cc1ccc(O)cc1)C(=O)N[C@@H](CCC(=O)O)C(N)=O` (Cbz-AGESLYE-NH2), the results for the K in [1], in assay [3] and in [9] were 8.21 ×10⁷ /M, 6.7 ×10⁻² /s and 3.05 ×10⁵ /M/s, respectively. The outcome in assay [12] and in [11] was Active. In addition, the Kd in [2] came out at 220 nM; in [4], 210 nM; in [10] it was 12 nM. Also, in assay [5], the TIME turned out to be 0.00417 h. In assay [7], this compound showed an IC50 of 250 nM. Further, the inhibition entry (in [8]; on APC/Asef (Homo sapiens) [13]) was “Dose-dependent effect” in each case.
As to `CC(C)C[C@H](NC(=O)[C@H](Cc1ccc(O)cc1)NC(=O)[C@H](CCC(=O)O)NC(=O)CNC(=O)[C@H](C)NC(=O)OCc1ccccc1)C(=O)N[C@@H](Cc1ccc(O)cc1)C(=O)N[C@@H](CCC(=O)O)C(N)=O` (Cbz-AGEYLYE-NH2), the half-maximal inhibitory concentration (IC50) in assay [7] came out at 5460 nM.
As to `C[C@H](NC(=O)OCc1ccccc1)C(=O)NCC(=O)N[C@@H](CCC(=O)O)C(=O)N[C@@H](CO)C(=O)N[C@H](C(=O)N[C@@H](Cc1ccc(O)cc1)C(=O)N[C@@H](CCC(=O)O)C(N)=O)C1CCCCC1` (Cbz-AGES[Chg]YE-NH2), in assay [7], the IC50 turned out to be 2950 nM.
Still for that read-out and setting: under `C[C@H](NC(=O)OCc1ccccc1)C(=O)NCC(=O)N[C@@H](CCC(=O)O)C(=O)N[C@@H](CO)C(=O)NC1(C(=O)N[C@@H](Cc2ccc(O)cc2)C(=O)N[C@@H](CCC(=O)O)C(N)=O)Cc2ccccc2C1` (Cbz-AGES[Aic]YE-NH2) stands 25600 nM; under `C[C@H](NC(=O)OCc1ccccc1)C(=O)NCC(=O)N[C@@H](CCC(=O)O)C(=O)N[C@@H](CO)C(=O)N[C@@H](Cc1cccc2ccccc12)C(=O)N[C@@H](Cc1ccc(O)cc1)C(=O)N[C@@H](CCC(=O)O)C(N)=O` (Cbz-AGES[1Nal]YE-NH2), 10100 nM.
Compound `C[C@H](NC(=O)OCc1ccccc1)C(=O)NCC(=O)N[C@@H](CCC(=O)O)C(=O)N[C@@H](CO)C(=O)N[C@@H](CC(C)(C)C)C(=O)N[C@@H](Cc1ccc(O)cc1)C(=O)N[C@@H](CCC(=O)O)C(N)=O` (Cbz-AGES[tBuAla]YE-NH2) returned an IC50 in [7] of 1780 nM.
Take `CC(C)[C@H](NC(=O)[C@H](CO)NC(=O)[C@H](CCC(=O)O)NC(=O)CNC(=O)[C@H](C)NC(=O)OCc1ccccc1)C(=O)N[C@@H](Cc1ccc(O)cc1)C(=O)N[C@@H](CCC(=O)O)C(N)=O` (Cbz-AGESVYE-NH2): the IC50 in [7] was determined as 12400 nM.
Compound `C[C@H](NC(=O)OCc1ccccc1)C(=O)NCC(=O)N[C@@H](CCC(=O)O)C(=O)N[C@@H](CO)C(=O)N[C@@H](CC1CCCC1)C(=O)N[C@@H](Cc1ccc(O)cc1)C(=O)N[C@@H](CCC(=O)O)C(N)=O` (Cbz-AGES[Ala(cPent)]YE-NH2) registered an IC50 in assay [7] of 620 nM.

The record behind these values is ChEMBL document CHEMBL4145690, “Rational Design and Structure Validation of a Novel Peptide Inhibitor of the Adenomatous-Polyposis-Coli (APC)-Rho-Guanine-Nucleotide-Exchange-Factor-4 (Asef) Interaction” (J Med Chem, 2018).
